The Kd is the free concentration of one partner at which half of the binding sites on the other are occupied at equilibrium, for simple one-to-one binding. Low readings indicate a tighter complex, high ones a looser complex.

Activity calls are given as the source filed them. The calls are words filed in the database; no cut-off is given here.

Consider three molecules from ChEMBL document CHEMBL1772967 (J Med Chem, 2011).

The nature of data set [1]: Binding affinity to 10 uM of human alpha-1-acid glycoprotein in at 5 uM after 6 hrs by equilibrium dialysis method. The following applies: isolated protein. The data set is classed as ADME. In a few lines: (§1)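 [14C]-labelled plus unlabelled drug added to human AAG at 0.5, 1 or 5 mg/mL to give 5, 25 or 75 μM drug. Dialysed against 0.133 M isotonic phosphate buffer, 6 h, 37 °C, 5% CO2. Scintillation counting of both sides gives % free (buffer/protein side ×100) and % bound. High-affinity KD from a two-site fit of bound vs free, Bmax1 fixed at the AAG concentration.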

Data set [2] is described as follows: Binding affinity human alpha-1-acid glycoprotein in after 6 hrs by equilibrium dialysis method. The data set is classed as ADME. In a few lines: as §1
For orientation: In equilibrium dialysis only unbound substance equilibrates across the membrane.

Data set [3] deals with Sonic hedgehog protein (Homo sapiens) (UniProt Q15465). Kind of data set: Inhibition of human SHH pathway in mouse S12 cells assessed as GLI-mediated transcriptional activity after 48 hrs by luciferase reporter gene assay in presence of 1 mg/mL human alpha-1-acid glycoprotein. It is filed as cell-based. The method, boiled down: (§2)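 Mouse C3H10T1/2-derived S12 cells carrying a stably integrated GLI-luciferase reporter. Grown in high-glucose DMEM with 10% FBS, replated, then switched to 0.5% FBS to induce cilia. Shh, human AAG (0, 0.5, 1 or 5 mg/mL) and compound added. Luciferase (Dual-Glo) read after 48 h. Mean of four experiments ±SD.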
Sequence of Sonic hedgehog protein (Homo sapiens) (Q15465 24-197 limits assumed): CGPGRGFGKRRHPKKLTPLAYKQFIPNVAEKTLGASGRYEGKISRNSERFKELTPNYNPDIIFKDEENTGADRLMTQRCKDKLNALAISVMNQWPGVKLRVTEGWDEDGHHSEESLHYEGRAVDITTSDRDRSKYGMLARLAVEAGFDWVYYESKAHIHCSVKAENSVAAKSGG
In general terms: Reporter assays use an easily measured gene product as a stand-in for the process of interest.

The target is the same in data set [4]. Kind of data set: Inhibition of human SHH pathway in mouse S12 cells assessed as GLI-mediated transcriptional activity at 3 uM after 48 hrs by luciferase reporter gene assay in presence of 5 mg/mL human alpha-1-acid glycoprotein. It is filed as cell-based. In a few lines:
as §2

Data set [5] can be described thus: Binding affinity to human alpha-1-acid glycoprotein at 37 degC by surface plasmon resonance assay. The data set is classed as ADME. In a few lines: (§3)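 Cross-serial dilutions, top 250 μM. Reference-subtracted, solvent-corrected, double-referenced responses at the end of association plotted against concentration and fitted to single- or two-site equilibrium models.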
On the technique in general: Surface plasmon resonance follows binding to a sensor surface in real time, without labels.

Data set [6] in a line: Binding affinity to rat alpha-1-acid glycoprotein at 250 uM at 37 degC by surface plasmon resonance assay. The data set is classed as ADME. The method, boiled down:
as §3

Data set [7] addresses T1, Albumin (Rattus norvegicus, UniProt P02770). The experiment in a line: Binding affinity to rat serum albumin at 37 degC by surface plasmon resonance assay.
Data set [8] is described as follows: Binding affinity to low-affinity site of human alpha-1-acid glycoprotein at 20 degC by surface plasmon resonance assay. It is filed as ADME. The method, boiled down: as §3
Data set [9] addresses T1, Albumin. Kind of data set: Binding affinity to high-affinity binding site of rat serum albumin at 20 degC by surface plasmon resonance assay.
For data set [10], the target named is T1, Albumin. Kind of data set: Binding affinity to low-affinity binding site of rat serum albumin at 20 degC by surface plasmon resonance assay.
The nature of data set [11]: Binding affinity to human alpha-1-acid glycoprotein at 20 degC by isothermal titration calorimetry analysis. The data set is classed as ADME. The method, boiled down:
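ITC at 20 °C. Human (300 μM) or rat (100 μM) AAG dialysed overnight at 4 °C into 50 mM HEPES pH 7.2, 150 mM NaCl, 0.005% Tween-20, 5% DMSO. Heats corrected with buffer controls and fitted to a one-site model.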

Data set [12] in a line: Binding affinity to high-affinity site of human alpha-1-acid glycoprotein at 20 degC by surface plasmon resonance assay. The data set is classed as ADME. The method, boiled down: as §3
Data set [13] in a line: Binding affinity to […] uM of human alpha-1-acid glycoprotein in at 5 uM after 6 hrs by equilibrium dialysis method. The data set is classed as ADME. The conditions noted are these: isolated protein.
The nature of data set [14]: Binding affinity to 100 uM of human alpha-1-acid glycoprotein in at 5 uM after 6 hrs by equilibrium dialysis method. It is filed as ADME. The conditions noted are these: isolated protein. The method, boiled down: as §1
The nature of data set [15]: Binding affinity to 10 uM of human alpha-1-acid glycoprotein in at 25 uM after 6 hrs by equilibrium dialysis method. The following applies: isolated protein. The data set is classed as ADME. The method, boiled down:
as §1

The nature of data set [16]: Binding affinity to […] uM of human alpha-1-acid glycoprotein in at 25 uM after 6 hrs by equilibrium dialysis method. The data set is classed as ADME. The following applies: isolated protein.
The nature of data set [17]: Binding affinity to 100 uM of human alpha-1-acid glycoprotein in at 25 uM after 6 hrs by equilibrium dialysis method. It is filed as ADME. The conditions noted are these: isolated protein. In a few lines: as §1
A short description of data set [18]: Binding affinity to 10 uM of human alpha-1-acid glycoprotein in at 75 uM after 6 hrs by equilibrium dialysis method. It is filed as ADME. The conditions noted are these: isolated protein. The method, boiled down: as §1
Data set [19] can be described thus: Binding affinity to […] uM of human alpha-1-acid glycoprotein in at 75 uM after 6 hrs by equilibrium dialysis method. The data set is classed as ADME. The following applies: isolated protein.
Data set [20] is described as follows: Binding affinity to 100 uM of human alpha-1-acid glycoprotein in at 75 uM after 6 hrs by equilibrium dialysis method. It is filed as ADME. The following applies: isolated protein. In a few lines: as §1
Data set [21] in a line: Binding affinity to human alpha-1-acid glycoprotein at 500 uM at 37 degC by surface plasmon resonance assay. It is filed as ADME. In a few lines:
(§4)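 Compounds were diluted from 10 mM DMSO stocks into 50 mM Hepes pH 7.2, 150 mM NaCl, 0.005% Tween-20, 5% DMSO, in cross-serial dilutions. Responses at the end of association were double-referenced, solvent-corrected and fit to single- or two-site equilibrium models for KD.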

A short description of data set [22]: Binding affinity to rat alpha-1-acid glycoprotein at 500 uM at 37 degC by surface plasmon resonance assay. It is filed as ADME. The method, boiled down:
as §4

Data set [23] is described as follows: Binding affinity to human alpha-1-acid glycoprotein at 500 uM at 20 degC by surface plasmon resonance assay. It is filed as ADME. In a few lines: as §4
Data set [24] can be described thus: Binding affinity to rat alpha-1-acid glycoprotein at 500 uM at 20 degC by surface plasmon resonance assay. It is filed as ADME. In a few lines: as §4
Data set [25] deals with T2, Albumin (Homo sapiens, UniProt P02768). Kind of data set: Binding affinity to human serum albumin at 500 uM at 37 degC by surface plasmon resonance assay. It is filed as ADME. The following applies: isolated protein.
T2 sequence (P02768 whole entry): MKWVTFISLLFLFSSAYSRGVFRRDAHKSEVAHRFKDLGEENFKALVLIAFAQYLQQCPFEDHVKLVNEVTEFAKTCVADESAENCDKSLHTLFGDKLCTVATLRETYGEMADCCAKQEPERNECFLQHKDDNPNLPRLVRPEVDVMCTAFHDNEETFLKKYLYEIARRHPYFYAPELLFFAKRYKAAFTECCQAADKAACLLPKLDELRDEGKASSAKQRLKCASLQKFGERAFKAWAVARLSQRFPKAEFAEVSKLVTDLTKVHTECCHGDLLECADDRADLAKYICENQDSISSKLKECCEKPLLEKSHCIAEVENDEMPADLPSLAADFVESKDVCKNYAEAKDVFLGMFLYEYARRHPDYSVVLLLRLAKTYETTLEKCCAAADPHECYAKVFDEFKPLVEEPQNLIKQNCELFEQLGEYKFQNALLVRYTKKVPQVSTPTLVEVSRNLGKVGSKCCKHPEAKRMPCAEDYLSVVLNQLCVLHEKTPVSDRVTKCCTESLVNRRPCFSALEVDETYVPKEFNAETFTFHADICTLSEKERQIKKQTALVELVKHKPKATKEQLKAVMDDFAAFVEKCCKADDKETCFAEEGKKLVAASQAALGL
Data set [26] addresses T1, Albumin. The experiment in a line: Binding affinity to rat serum albumin at 500 uM at 37 degC by surface plasmon resonance assay. The following applies: isolated protein. It is filed as ADME.
The nature of data set [27]: Binding affinity to high-affinity binding site of rat alpha-1-acid glycoprotein at 20 degC by surface plasmon resonance assay. The data set is classed as ADME. In a few lines: as §3
A short description of data set [28]: Binding affinity to low-affinity binding site of rat alpha-1-acid glycoprotein at 20 degC by surface plasmon resonance assay. The data set is classed as ADME. In a few lines: as §3
In data set [29] the target is T2, Albumin. Kind of data set: Binding affinity to human serum albumin at 500 uM at 20 degC by surface plasmon resonance assay. The following applies: isolated protein. It is filed as ADME.
The target in data set [30] is T1, Albumin. Kind of data set: Binding affinity to rat serum albumin at 500 uM at 20 degC by surface plasmon resonance assay. It is filed as ADME. The conditions noted are these: isolated protein.
The nature of data set [31]: Binding affinity to human alpha-1-acid glycoprotein at 25 degC. It is filed as ADME.

T1 sequence (P02770 whole entry): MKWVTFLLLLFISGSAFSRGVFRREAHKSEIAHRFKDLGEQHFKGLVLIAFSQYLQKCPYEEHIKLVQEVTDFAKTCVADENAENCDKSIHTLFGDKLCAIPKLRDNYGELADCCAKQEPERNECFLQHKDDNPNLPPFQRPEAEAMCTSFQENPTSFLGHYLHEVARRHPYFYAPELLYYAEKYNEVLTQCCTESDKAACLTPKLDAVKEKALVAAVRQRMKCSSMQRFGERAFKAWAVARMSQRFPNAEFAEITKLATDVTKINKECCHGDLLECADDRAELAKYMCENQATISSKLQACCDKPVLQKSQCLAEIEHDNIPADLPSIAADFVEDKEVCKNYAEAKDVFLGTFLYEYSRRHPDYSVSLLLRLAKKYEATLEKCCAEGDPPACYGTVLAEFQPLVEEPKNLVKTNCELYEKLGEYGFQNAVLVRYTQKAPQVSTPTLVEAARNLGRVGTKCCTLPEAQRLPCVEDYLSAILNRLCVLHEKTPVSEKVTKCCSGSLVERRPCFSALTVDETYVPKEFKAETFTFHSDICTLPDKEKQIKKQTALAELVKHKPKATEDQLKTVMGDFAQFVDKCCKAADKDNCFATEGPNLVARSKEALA

For `CS(=O)(=O)c1ccc(C(=O)Nc2ccc(Cl)c(-c3ccccn3)c2)c(Cl)c1` [VISMODEGIB], the Activity in [1] is 96.5%; in [6], “Not Active”; in [13] it was 98.3%; in data set [14] it was 98.8%; in [15], 70.4%; in [16], 88.9%. The Activity in data set [17] is listed as 98.7%; in [18], 41.1%; in data set [19], 60%; in data set [20], 98.3%. The Kd in data set [2] was found to be 1.5 µM; in data set [5], 13 µM; on Albumin [7] it was 140 µM; in data set [8], 139 µM; on Albumin [9] it was 171 µM; on Albumin [10] it was 5.8 µM. Also, the results for the Kd in [11] and in data set [12] were 1.1 µM and 3.7 µM, respectively. For the same molecule, the inhibition result in data set [3] was “Active”. Also, in data set [4], the inhibition entry is “inactive”.

As for `CC(=O)CC(c1ccccc1)c1c(O)c2ccccc2oc1=O` (centres undefined) [WARFARIN], the Activity entry in data set [21], in [22], in data set [23] and in [24] was “Not Active” each time.

`C=CC1=C(C)/C(=C/C2=NC(=C\c3[nH]c(/C=C4\NC(=O)C(C)=C4C=C)c(C)c3CCC(=O)O)/C(CCC(=O)O)=C2C)NC1=O` [BILIVERDIN]: the Activity result at Albumin [25], on Albumin [26], on Albumin [29] and on Albumin [30] was “Not Active” in each case. For the same molecule, the Kd in data set [8] worked out at 219 µM; in data set [27], 71 µM; in data set [28] it was 1700 µM; in data set [31], 8.3 µM; in data set [11], 7 µM; in data set [12], 15.3 µM.
